Measurements from ChEMBL document CHEMBL1152248, “The 'Ethereal' nature of TLR4 agonism and antagonism in the AGP class of lipid A mimetics” (Bioorg Med Chem Lett, 2008).
Active and inactive are the calls of the source. The calls are words filed in the database; no cut-off is given here.

What was measured:
Toll-like receptor 4 [1] = molecular target: T1, Toll-like receptor 4 (Homo sapiens, UniProt O00206); assay: Antagonist activity at TLR4 in human PBMC assessed as inhibition of LPS-stimulated TNFalpha production pre-incubated for 30 mins before LPS challenge measured after 18 hrs by ELISA; format: functional
Outline: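 Adherence-isolated human monocytes were preincubated with compound for 30 min, then stimulated with 100 ng/mL E. coli LPS. Supernatant TNF-α was measured by ELISA after 18 h. IC50 was fitted with a four-parameter logistic dose–response model.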

Toll-like receptor 4 [2] = molecular target: T1, Toll-like receptor 4; assay: Agonist activity at TLR4 in human PBMC assessed as induction of TNFalpha production after 18 hrs by sandwich ELISA; format: functional
Outline: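 Human monocytes were isolated by 2 h adherence to tissue-culture plates. They were exposed to compound over a 0–10,000 range in 0.2% aq triethanolamine (TEOA) for 18 h. TNF-α in supernatants was measured by sandwich ELISA. Data are three replicate samples from one of three donors. ED50 was fitted with a four-parameter logistic dose–response model.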

Mus musculus = assay: Inhibition of LPS-induced serum TNFalpha production in iv dosed BALB/c mouse after 1.5 hrs by ELISA; format: functional, organism-based
Outline: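 BALB/c mice (n = 3) were given 5 ng LPS iv, either alone or together with 0.2% TEOA vehicle or test compound. Serum was collected 1.5 h post-injection and TNF-α was measured by ELISA.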

Listeria monocytogenes [3] = assay: Inhibition of CRX-527-mediated protection against Listeria monocytogenes infected iv dosed BALB/c mouse administered 2 days prior to bacterial challenge measured after 2 days; format: organism-based; details: in vivo, 48 h
Outline: (§1)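 BALB/c mice got AGP iv in 100 µL of 0.2% aq TEOA 2 days before iv challenge with 10^5 L. monocytogenes. Two days after challenge, splenic CFUs were counted by serial dilution of homogenates. Log10 relative protection is control-group log10 CFU/spleen minus test-group log10 CFU/spleen.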

Influenza A virus [4] = assay: Protection against Influenza A/HK/68 virus infected BALB/c mouse assessed as survival at 5 mg/kg, intranasal administered 2 days prior to influenza challenge measured after 21 days; format: functional; details: inhaled or nasal
Outline: (§2)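 Female/male unspecified BALB/c mice, 8 per group, given compound intranasally in 0.2% aqueous triethanolamine vehicle 2 days before intranasal influenza challenge. Vehicle-only group as control. Read-out is percent survival, recorded over 21 days after viral challenge.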

Influenza A virus [5] = assay: Protection against Influenza A/HK/68 virus infected BALB/c mouse assessed as survival at 0.5 mg/kg, intranasal administered 2 days prior to influenza challenge measured after 21 days; format: functional; details: inhaled or nasal; outline: as §2
Influenza A virus [6] = assay: Protection against Influenza A/HK/68 virus infected BALB/c mouse assessed as survival at 0.05 mg/kg, intranasal administered 2 days prior to influenza challenge measured after 21 days; format: functional; details: inhaled or nasal; outline: as §2
Influenza A virus [7] = assay: Protection against Influenza A/HK/68 virus infected BALB/c mouse assessed as survival at 0.005 mg/kg, intranasal administered 2 days prior to influenza challenge measured after 21 days; format: functional; details: inhaled or nasal; outline: as §2
Listeria monocytogenes [8] = assay: Protection against Listeria monocytogenes infected iv dosed BALB/c mouse assessed as reduction in splenic bacteria administered 2 days prior to bacterial challenge measured after 2 days; format: functional, organism-based; outline: as §1

T1 sequence (O00206 whole entry): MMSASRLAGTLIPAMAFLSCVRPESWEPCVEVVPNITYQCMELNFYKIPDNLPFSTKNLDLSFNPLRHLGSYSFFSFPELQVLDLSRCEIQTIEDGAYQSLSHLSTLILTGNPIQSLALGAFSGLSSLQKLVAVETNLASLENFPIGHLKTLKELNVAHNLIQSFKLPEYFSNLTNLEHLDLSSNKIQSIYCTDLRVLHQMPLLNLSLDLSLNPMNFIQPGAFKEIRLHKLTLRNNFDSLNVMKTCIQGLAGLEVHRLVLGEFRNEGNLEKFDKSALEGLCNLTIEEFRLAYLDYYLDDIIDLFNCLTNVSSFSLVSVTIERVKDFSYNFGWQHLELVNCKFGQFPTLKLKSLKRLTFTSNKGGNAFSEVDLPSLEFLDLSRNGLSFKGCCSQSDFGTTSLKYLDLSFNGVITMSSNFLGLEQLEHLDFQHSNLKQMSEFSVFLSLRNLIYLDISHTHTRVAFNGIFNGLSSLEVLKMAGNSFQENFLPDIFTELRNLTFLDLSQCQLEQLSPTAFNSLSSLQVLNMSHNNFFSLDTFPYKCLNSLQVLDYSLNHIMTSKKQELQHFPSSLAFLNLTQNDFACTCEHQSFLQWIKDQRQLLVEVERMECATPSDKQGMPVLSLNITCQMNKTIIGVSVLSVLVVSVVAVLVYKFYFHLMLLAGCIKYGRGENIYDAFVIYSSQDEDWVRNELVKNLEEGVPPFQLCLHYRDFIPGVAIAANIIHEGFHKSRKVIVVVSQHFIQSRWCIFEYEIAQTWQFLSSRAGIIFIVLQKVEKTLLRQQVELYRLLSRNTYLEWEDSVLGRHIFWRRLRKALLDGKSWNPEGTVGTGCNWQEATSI

| SMILES | IC50 (Toll-like receptor 4 [1]) [nM] | Activity (Toll-like receptor 4 [2]) | Activity (Mus musculus) | Activity (Listeria monocytogenes [3]) | Activity (Toll-like receptor 4 [1]) | ED50 (Toll-like receptor 4 [2]) [nM] | survival at 5 mg/kg (Influenza A virus [4]) [%] | survival at 0.5 mg/kg (Influenza A virus [5]) [%] | survival at 0.05 mg/kg (Influenza A virus [6]) [%] | survival at 0.005 mg/kg (Influenza A virus [7]) [%] | Activity (Listeria monocytogenes [8]) |
| --- | --- | --- | --- | --- | --- | --- | --- | --- | --- | --- | --- |
| CCCCCCCCCCC[C@H](CC(=O)N[C@H]1[C@H](OC[C@H](NC(=O)C[C@@H](CCCCCCCCCCC)OC(=O)CCCCC)C(=O)O)O[C@H](CO)[C@@H](OP(=O)(O)O)[C@@H]1OC(=O)C[C@@H](CCCCCCCCCCC)OC(=O)CCCCC)OC(=O)CCCCC | 2.4 | inactive | Active | Dose-dependent effect |  |  |  |  |  |  |  |
| CCCCCCCCCCC[C@H](CC(=O)N[C@H]1[C@H](OC[C@H](NC(=O)C[C@@H](CCCCCCCCCCC)OCCCCCCCCCC)C(=O)O)O[C@H](CO)[C@@H](OP(=O)(O)O)[C@@H]1OC(=O)C[C@@H](CCCCCCCCCCC)OCCCCCCCCCC)OCCCCCCCCCC |  |  |  |  | inactive | 0.17 | 100 | 80 | 60 | 20 | Active |
| CCCCCCCCCCC[C@H](CC(=O)N[C@H]1[C@H](OC[C@H](NC(=O)C[C@@H](CCCCCCCCCCC)OC(=O)CCCCCCCCC)C(=O)O)O[C@H](CO)[C@@H](OP(=O)(O)O)[C@@H]1OC(=O)C[C@@H](CCCCCCCCCCC)OC(=O)CCCCCCCCC)OC(=O)CCCCCCCCC |  |  |  |  | inactive | 0.39 | 100 | 70 | 70 | 30 | Active |
| CCCCCCCCCCC[C@H](CC(=O)N[C@H]1[C@H](OC[C@H](NC(=O)C[C@@H](CCCCCCCCCCC)OCCCCCC)C(=O)O)O[C@H](CO)[C@@H](OP(=O)(O)O)[C@@H]1OC(=O)C[C@@H](CCCCCCCCCCC)OCCCCCC)OCCCCCC | 5.3 | inactive | inactive | Not Active |  |  |  |  |  |  |  |
